Bioassay records deposited in PubChem BioAssay by Johns Hopkins Ion Channel Center.
This is a sample that favours compounds with a hit; in the whole collection about 3.5% have one here.
MrgX1 ag – human MrgX1 receptor agonism, primary screen; AID 588627; Q96LB2; 0.44% of 310,000 active; MrgX1-HEK293 cells, Fluo-4 calcium fluorescence, agonist mode; stronger effect = higher value; B-score at 10 µM;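 active means calcium response B-score plate-corrected fluorescence ratio at least 3 library SD, with starting fluorescence B-score inside 5 SD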
Target sequence (Q96LB2 whole entry, looked up): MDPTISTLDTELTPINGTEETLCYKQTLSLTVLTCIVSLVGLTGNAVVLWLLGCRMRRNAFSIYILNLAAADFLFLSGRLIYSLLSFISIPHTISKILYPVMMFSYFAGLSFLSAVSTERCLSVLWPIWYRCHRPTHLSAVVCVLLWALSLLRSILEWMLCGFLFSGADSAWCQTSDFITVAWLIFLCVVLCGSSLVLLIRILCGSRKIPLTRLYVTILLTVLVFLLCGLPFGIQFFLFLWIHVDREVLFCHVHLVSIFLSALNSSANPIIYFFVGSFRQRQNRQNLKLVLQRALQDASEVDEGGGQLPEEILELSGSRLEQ
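System – MrgX1-expressing HEK293 cells · Incubation – cells plated overnight, dye loaded 0.5 h 37 °C, 0.5 h room temperature · Technique – kinetic Fluo-4 NW fluorescence of intracellular calcium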
RGS4 block – inhibitors of human RGS4. P49798. HEK293 M3R/RGS4 inducible, Fluo-4 calcium flux; stronger effect = higher value; triggered by carbachol at its EC20. B-score at 10 µM. 0.45% of 310,000 active;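 active means B-score, a plate-corrected calcium signal, over three deviations above library mean, with baseline fluorescence within five deviations of library mean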;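 further: RGS4 expression induced by doxycycline in cells with stable M3 receptor; B-score is computed from the integrated fluorescence ratio over baseline after carbachol; higher B-score means a larger calcium signal and so more RGS4 inhibition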
Target sequence (P49798 whole entry, looked up): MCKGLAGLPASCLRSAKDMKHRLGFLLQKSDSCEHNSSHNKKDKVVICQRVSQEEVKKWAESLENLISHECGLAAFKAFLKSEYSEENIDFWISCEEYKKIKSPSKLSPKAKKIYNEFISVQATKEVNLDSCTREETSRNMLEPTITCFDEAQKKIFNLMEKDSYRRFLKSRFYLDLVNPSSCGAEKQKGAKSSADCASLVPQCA
MrgX1 antag – blocks BAM8-22 activation of human MrgX1 receptor | B-score at 10 µM | MRGX1-HEK293 calcium flux, Fluo-4, BAM8-22 antagonism; stronger effect = lower value | Q96LB2 | 1.3% of 310,000 active;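 active means calcium-response B-score plate-corrected more than 3 library SD below zero, starting fluorescence within 5 deviations, no agonist response on first addition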;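 further: peak minus trough fluorescence over baseline after final BAM8-22 challenge near maximal dose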
MrgX1 PAM – human MrgX1 positive allosteric modulation, primary screen | Q96LB2 | 0.63% of 310,000 active | B-score at 10 µM | MrgX1-HEK293, Fluo-4 calcium flux, FDSS; stronger effect = higher value;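 active means plate-corrected calcium response at least 3 library SD above typical, normal starting fluorescence, not activating the receptor alone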;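 further: compound read alongside a low EC10 to EC30 dose of BAM8-22 agonist; peak minus trough fluorescence over baseline measured at the second addition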
RGS4 pot – potentiators or activators of RGS4; HEK293 M3R/inducible RGS4, carbachol calcium flux Fluo4; stronger effect = lower value; B-score at 10 µM; 0.92% of 310,000 active; AID 463111;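 active means B-score of the integrated calcium signal more than 4 SD below the library mean, with starting fluorescence not abnormally high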;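 further: negative B-score means reduced calcium response which marks RGS4 activation or potentiation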
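Assay system: Inducible-RGS4 HEK293 cells carrying M3 receptor | Schedule: Compound preincubation 20 min at room temperature before agonist | Signal: Kinetic calcium fluorescence imaging with Fluo4-AM dye, 2 µM | Read-out basis: B score from integrated fluorescence ratio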
* marks the source's active call; other numbers are inactive results; i = inactive; x = no result shown.

SMILES	MrgX1 ag	RGS4 block	MrgX1 antag	MrgX1 PAM	RGS4 pot
Cn1cccc1/C=N/n1c(-c2ccc(Cl)cc2Cl)n[nH]c1=S	27*	i	i	i	i
CCCC1CCC(C(=O)Nn2cnc3ccccc3c2=O)CC1 (stereo not given)	i	i	i	i	i
O=C(Nc1nnc(-c2cccs2)o1)c1ccc(S(=O)(=O)N2CCOCC2)cc1	i	i	i	i	i
O=C1NN(c2ccccc2)C(=O)/C1=C\c1ccccc1	i	i	i	i	i
NS(=O)(=O)c1ccc(CCNCc2cc(Br)ccc2OCc2ccccc2F)cc1	i	i	-4.7*	i	i
O=C(NNS(=O)(=O)c1cc(Cl)c(Cl)cc1Cl)c1cccnc1	i	i	-9.2*	i	i
CC(C)=CCOc1ccc([C@@H]2COc3c(ccc4c3C=CC(C)(C)O4)C2)c(O)c1	i	i	i	i	-9.4*
CCCOC(=O)c1ccc(Oc2cn[nH]c2-c2ccc(OC)cc2O)cc1	i	i	i	i	-7.5*
Cc1nnc(SCCn2c(Br)nc3c2c(=O)n(C)c(=O)n3C)s1	i	i	i	i	i
Cc1ccc(N(CC2CO2)S(=O)(=O)c2ccc([N+](=O)[O-])cc2)cc1 (stereo not given)	i	i	i	7.4*	i
Cn1nc(C(F)(F)F)c(-c2ccc(Br)cc2)c1NC(=O)c1cccnc1	i	i	i	i	i
Clc1ccccc1/C=C/C=N/Nc1nc(N2CCOCC2)nc(N2CCOCC2)n1	i	i	i	i	i
O=C(c1cccc(S(=O)(=O)N2CCc3ccccc32)c1)N1CCCC(C(F)(F)F)C1 (stereo not given)	i	i	i	i	i
CC1=N/C(=C/c2ccc([N+](=O)[O-])cc2)C(=O)N1c1ccc(Cl)cc1Cl	i	i	i	15*	i
COc1cc2c(cc1OC)CN(c1nc(-c3cccnc3)nc3ccccc13)CC2	i	i	i	i	-7.5*
O=[N+]([O-])CC(c1ccc(F)cc1)c1c[nH]c2ccccc12 (stereo not given)	i	i	i	6.5*	i
O=C(N/N=C/C(Br)=C/c1ccccc1)c1ccccc1F	i	i	i	7*	i
Nc1nc(-c2ccccc2)cs1	i	i	i	i	i
COC(=O)CCCC(=O)N1CCCC(CNS(=O)(=O)c2ccc(OC)cc2)C1 (stereo not given)	i	i	-4.6*	i	i
CC[n+]1c(/C=C/Nc2ccccc2)oc2ccccc21	i	i	i	i	i
CCCCCNCC(=O)Nc1cccc(C(=O)Nc2cccc(C(F)(F)F)c2)c1	i	i	-7*	i	i
CCc1ccc(NC(=O)CSc2nc3ccccc3nc2N2CCCC2)cc1	i	i	i	i	i
O=C(NCCN1CCC(Cc2ccccc2)CC1)C1CCN(S(=O)(=O)N2CCC3(CC2)OCCO3)CC1	i	i	i	i	i
COCCNC(=O)C(c1ccc(F)cc1)N(C(=O)CCC(=O)Nc1ccccn1)C1CCCCC1 (stereo not given)	i	i	i	i	i
CN(C)/C=C1\C(=O)N(c2ccc([N+](=O)[O-])cc2)N=C1c1ccccc1	50*	i	i	i	i
SMILES	MrgX1 ag	RGS4 block	MrgX1 antag	MrgX1 PAM	RGS4 pot
O=C(Cn1cnc([N+](=O)[O-])n1)NC1CC1	i	i	i	i	i
Cc1ccccc1C(=O)NNC(=O)C1CCN(C(=O)Nc2ccccc2)CC1	i	i	i	i	i
CC(=O)Nc1cc(-c2ccc(F)cc2)[nH]n1	i	i	i	i	i
COc1ccc(CCNC(=O)c2cccc(C(=O)NCCc3ccc(OC)cc3)n2)cc1	i	i	-4.8*	i	i
COc1ccc(O)c(CN2CCC(n3nccc3NC(=O)c3ccccc3Cl)CC2)c1	i	i	i	i	i
CC(=O)Oc1ccc2c(=O)c(/C=N/c3cc(=O)[nH]c(=S)[nH]3)coc2c1	i	i	i	14*	i
CC(/C=N/n1c(-c2ccccc2)n[nH]c1=S)=C\c1ccco1	i	i	i	i	-7.2*
Cc1cccn2c(CN3CCCN(C=O)CC3)c(C(=O)N(C)CCc3ccccc3)nc12	i	i	i	i	i
COc1cccc(OC)c1C(=O)NC(=O)Oc1c(F)cccc1F	i	i	i	i	i
CCOC(=O)c1c(C)[nH]c(C(=O)N2CCN(c3ccc(OC)cc3)CC2)c1C	i	i	i	i	i
Cc1ccsc1/C=C1/C(=O)NN(c2ccccc2)C1=O	33*	i	i	i	i
Cc1ccc(S(=O)(=O)Nc2cccc(C(=O)NCC(c3ccccc3)N(C)C)c2)cc1F (stereo not given)	i	i	i	i	-7.5*
CC1(C)CC(=O)C2=C(C1)Nc1ccccc1S2	i	i	i	i	i
CCCCCn1c(N2CCC(Cc3ccccc3)CC2)nc2c1c(=O)[nH]c(=O)n2C	i	i	i	i	-9*
C=CCN1C(=O)/C(=C/c2ccc(O)c(OC)c2)S/C1=N/c1nccs1	i	i	i	9*	i
O=C(Cc1ccccc1)NCC(=O)N1CCC1	i	i	i	i	i
COc1ccc(OC)c(S(=O)(=O)n2ccnc2C(C)C)c1	i	i	i	i	i
CC1CN(c2nc3ccccc3nc2SCC(=O)Nc2cccc(C(F)(F)F)c2)CC(C)O1 (stereo not given)	i	i	i	i	-7.6*
Cc1onc(-c2c(F)cccc2Cl)c1C(=O)NCc1ccc2c(c1)OCO2	i	i	i	i	-7.4*
Cc1ccc(S(=O)(=O)Nc2ccccc2-c2ccccc2NS(=O)(=O)c2ccc(C)cc2)cc1	i	i	i	i	i
CC[C@@]1(c2ccccc2)C(=O)N(C(=O)OC)N1C(=O)OC	i	i	-8.6*	i	i
COc1ccc(CCNC(=O)[C@H](C)NC(=O)N2CCn3c2nc2ccccc23)cc1OC	i	i	i	i	i
CC1=N/C(=C\c2ccc([N+](=O)[O-])cc2)C(=O)N1c1ccc(F)cc1F	i	i	i	17*	i
